According to ChEMBL document CHEMBL4513216, “Probing the Open Global Health Chemical Diversity Library for Multistage-Active Starting Points for Next-Generation Antimalarials” (ACS Infect Dis, 2020):

Assay: Toxicity liver stage against HepG2, at 10uM
Assay type: cell-based
Design: test concentration 10 uM, cell line HepG2-A16-CD81EGFP
Details: human, HepG2-A16-CD81EGFP cells; read-out: INHIBITION
Method in brief: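 Uninfected HepG2-A16-CD81EGFP cells, 3 × 10^3 per well, 1536-well, plated on prespotted compound at 10 μM final, parasite-free screening media added to match infected plates; puromycin 10 μM positive, DMSO 0.5% negative; run in parallel with 48 h PbLuc assay at 37 °C, 5% CO2; viability by CellTiter-Glo luminescence, normalized to controls.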

Row | SMILES | cytotoxicity at 10 µM [%]
1 | CC1CCN(S(=O)(=O)N2CCc3sccc3C2)CC1 | -30.8
2 | CN1Cc2nc[nH]c2C[C@H]1C(=O)NC1CCCCC1 | 0.0515
3 | NC(=O)CN1C(=O)CO[C@H]2CN(Cc3ccccc3)C[C@H]21 | 0.67
4 | CCOc1ccccc1CNS(=O)(=O)c1ccc2c(c1)CCCC(=O)N2 | 7.89
5 | CCOc1ccc2[nH]c3c(N(C)CC4OCCO4)ncnc3c2c1 | 15.2
6 | COCCn1cnc2ccc(NC(=O)c3ccccn3)cc2c1=O | -6.81
7 | CCOc1ccccc1NC(=O)NCCc1ccoc1 | -1.18
8 | c1cc(CN2CCC3(CC2)COC(COCC2CC2)C3)cs1 (configuration not stated) | -0.272
9 | O=C(C1CCOC1)N1CCC2(CC1)COC2 (configuration not stated) | 3.06
10 | Cc1ccc2c(c1)C1(CCN(S(C)(=O)=O)CC1)CN2C(=O)N(C)C | -121
11 | O=C([C@H]1C[C@H]2OCC[C@H]2N(C(=O)c2ccnnc2)C1)N1CCCCO1 | 4
12 | COC[C@H]1CCC[C@]12CN(Cc1cccc(C)n1)CCO2 | 2.23
13 | CCS(=O)(=O)N1CCc2cc(C(=O)NC)c(N(C)C)nc2CC1 | -141
14 | Cc1nn(C)c2cn(CC(=O)NC3CCSCC3)nc12 | 0.243
15 | CCn1ncc2c(C(F)(F)F)cc(-c3cnn(C)c3)nc21 | 3.67
16 | CN(C)CC1(O)CCN(C(=O)Cc2ccc3c(c2)CCC3)C1 (configuration not stated) | -7.84
17 | Cc1cc(Nc2cnccn2)cc(C2CCCNC2)n1 (configuration not stated) | 4.75
18 | COCCNC(=O)C(C)n1nc(-c2ccc(C)o2)cc(N)c1=O (configuration not stated) | 1.26
19 | CN(c1cccnn1)[C@@H]1CC[C@@H]2CN(Cc3ccccc3C(=O)O)C[C@@H]21 | 7.43
20 | Cc1ccc(C2CCCN(S(=O)(=O)N3CCOCC3)C2)nc1 (configuration not stated) | 4.25
21 | Cc1ccc(S(=O)(=O)N2C[C@H]3C[C@H](NC(=O)C(C)C)[C@H]3C2)cc1 | -4.59
22 | CC1CCCN(Cc2c(C3CC3)[nH]c3ncccc23)C1 (configuration not stated) | -34.1
23 | CNC(=O)C1(c2cnccn2)CCCN1C(=O)c1ncccc1C (configuration not stated) | 4.22

Row | SMILES | cytotoxicity at 10 µM [%]
24 | Cc1nc(C2CCN(S(=O)(=O)c3ccc4c(c3)CCO4)CC2)n[nH]1 | -8.91
25 | N#Cc1ccc(CS(=O)(=O)NC(=O)c2ccc3c(c2)COC3)cc1 | 3.65
26 | Cc1cc(CSCc2csc(CS(C)(=O)=O)n2)no1 | -2.49
27 | COc1ccccc1CC(NC(=O)N1CCOCC1)C(C)C (configuration not stated) | 4.29
28 | Cc1nc(C(C)(C)NCc2ncc(C(C)C)o2)sc1C | 6.32
29 | CS(=O)(=O)N1CCC(CNc2c(Cl)cccc2C#N)CC1 | -6.67
30 | N#CC1COCCN1C(=O)c1ccc2[nH]ccc2c1 (configuration not stated) | 14.4
31 | COC(=O)c1ccc(NC(C)c2ccc3c(c2)CCC(=O)N3)nn1 (configuration not stated) | 2.52
32 | CCn1ccnc1CN1CCN(C(C)C(=O)NCC(F)(F)F)CC1 (configuration not stated) | 9.73
33 | CC(CC(=O)c1ccco1)NC(=O)c1ccon1 (configuration not stated) | -17.9
34 | Cc1cccn2cc(CNS(=O)(=O)N3CCOCC3)nc12 | -6.6
35 | COc1ccc(NC(=O)N2CCC(CSC)C2)cc1C (configuration not stated) | 3.36
36 | Cc1cccc(C2(C(=O)NCC3CN(C)CCO3)CC2)c1 (configuration not stated) | -7.45
37 | CC(Nc1ccc(CN2CCCC2=O)cc1)c1ccc(C#N)cc1 (configuration not stated) | 6.29
38 | CC(C)(C)OC(=O)NCCNC(=O)c1cnc(-c2ccccc2)nc1 | 8.12
39 | NS(=O)(=O)CCNC(=O)C1(c2ccccc2)CC1 | -0.18
40 | CC(C)C1CN(C(=O)c2ccncc2)CCS1 (configuration not stated) | 9.72
41 | Cc1nc(CCNC(=O)Nc2cc(C(F)(F)F)c[nH]c2=O)cs1 | 0.614
42 | CCN(CC1CCOC1)C(=O)c1ccc(-c2ccsc2)nc1C (configuration not stated) | 6.39
43 | O=C(CN1CCCC1Cn1cncn1)Nc1ccnn1C1CCCC1 (configuration not stated) | -1.07
44 | CC(O)CN(c1ccccc1)S(=O)(=O)c1cc(C(=O)O)cc2c1CCC2 (configuration not stated) | 11.1
45 | CC1CCCCN1C(=O)c1ccc(Br)s1 (configuration not stated) | -8.21
46 | Cn1ccnc1-c1noc(NCc2ccc(Br)cc2)n1 | -4.32

Row | SMILES | cytotoxicity at 10 µM [%]
47 | O=C1CCC(=O)N1CCN1CCC(=Cc2ccccc2)CC1 | 8.82
48 | CC(C)(CNC(=O)CSc1nnnn1C1CC1)c1ccccc1F | 13.4
49 | CCCNC(=O)C(C)Nc1ccn(Cc2ccccn2)n1 (configuration not stated) | -5.95
50 | CC(=O)N(Cc1noc(C)n1)C1CCN(CC2CCCC2)C1 (configuration not stated) | -12.3
51 | CC(C)OCCOCc1cccc(NC(=O)N2CCCC(O)C2)c1 (configuration not stated) | -5.01
52 | COC(C)C(=O)NS(=O)(=O)c1ccc(F)c(C(F)(F)F)c1 (configuration not stated) | -4.04
53 | CCCc1noc(CS(=O)(=O)c2cccc(OC)c2)n1 | 17.4
54 | CCCC(=O)NS(=O)(=O)c1ccc(C#N)c(C(F)(F)F)c1 | -12.8
55 | O=C1C(Nc2nccn3cnnc23)CCN1c1cccc(Cl)c1 (configuration not stated) | -1.7
56 | CCN(CC)C(=O)Nc1ccc(C(=O)N(C)C)c(C)c1 | 7.52
57 | OC(CN1CCCc2cc(OC(F)F)ccc21)Cn1cccn1 (configuration not stated) | 6.85
58 | CCN1CCCCC1C(=O)Nc1cccc(-c2nnc[nH]2)c1 (configuration not stated) | 4.03
59 | Cc1ccc(N2CCCC(N(C)Cc3cc(C)no3)C2)nn1 (configuration not stated) | 11.9
60 | CN(C)CCn1c(=O)oc2ccc(NC(=O)C3CCCO3)cc21 (configuration not stated) | 0.743
61 | Cn1ccnc1CNC1CCCN(Cc2noc(C3CC3)n2)C1 (configuration not stated) | -11.1
62 | O=C(CCc1cccc(F)c1F)N1CCN(Cc2ccco2)CC1 | -11.5
63 | CS(=O)(=O)NCc1ncn2c1CN(C(=O)C1CCCO1)CCC2 (configuration not stated) | -110
64 | CCN1C[C@H]2N(c3ncccn3)CCC[C@@]2(C(=O)NCC2CC2)C1 | -97.3
65 | COc1cccc(C(C(=O)O)N2CCC(Cn3cccn3)CC2)c1OC (configuration not stated) | -1.77
66 | NCC1CCCN(c2nc(-c3ccccc3)nc3c2CCNCC3)C1 (configuration not stated) | -10.3
67 | COCCN(Cc1cnn(C)c1)CC1CCOC1 (configuration not stated) | -8.52
68 | COc1ccccc1OC1CN(C(=O)C2CNCC(=O)N2)C1 (configuration not stated) | 5.46
69 | CC(=O)N1Cc2cnc(C(C)(C)C)nc2C1 | -122

Row | SMILES | cytotoxicity at 10 µM [%]
70 | O=C(O)CNc1cc(-c2cc(C3CC3)ncn2)c2cc[nH]c2n1 | 7.69
71 | CCC1c2cccn2CCN1C(=O)c1cc(OC)nc(OC)n1 (configuration not stated) | 15
72 | CCc1ncc2c(n1)CN(c1cc(N3CCN(C)CC3)nc(N)n1)C2 | 22.8
73 | CC(C)Cn1cncc1CNC(=O)c1cccc(Cn2cccn2)c1 | -3.12
74 | CN1CCC(N(CCc2ccccc2)Cc2noc(C3CC3)n2)CC1 | -3.49
75 | CCc1csc(CNC(=O)C(CC)n2cccn2)n1 (configuration not stated) | -0.651
76 | Cc1cc(=O)[nH]c(SC(C)C(=O)N2CCCN(C3CCCC3)CC2)n1 (configuration not stated) | -8.04
77 | Cc1nc2c(c(N(C)C)n1)CCN(C(=O)c1sccc1S(N)(=O)=O)C2 | -2.29
78 | Cc1nc(CN2CCCC(NCc3ccc4c(c3)CCO4)C2)no1 (configuration not stated) | -3.61
79 | CCc1nc(C2CCCN2Cc2ccno2)no1 (configuration not stated) | 2.52
80 | c1ccc(Cc2noc(CN3CCc4cncnc4C3)n2)cc1 | -5.91
81 | COc1cc(CCC(=O)NC(C)C)ccc1OCC(F)(F)F | -4.24
82 | CCCc1nc(C)c(C(=O)NCCNc2ncccn2)s1 | -7.22
83 | Cn1ncc2c(=O)[nH]c(CN3CCCC3CC(C)(C)C)nc21 (configuration not stated) | -1.09
84 | Cn1ncc2c(=O)[nH]c(CN3CCCC3CCc3ccccc3)nc21 (configuration not stated) | -8.21
85 | Cc1cccc(-c2nc(CNC3CCc4nc(C)nn4C3)no2)c1 (configuration not stated) | -4.3
86 | CC(NCc1c(C(C)C)nn(C)c1N1CCOCC1)C(=O)N(C)C (configuration not stated) | -10.7
87 | Cc1cc(CN2CCC(N(C)Cc3noc(C4CC4)n3)C2)on1 (configuration not stated) | 1.54
88 | COc1ccccc1COCC(O)CN1CC(n2cccn2)C1 (configuration not stated) | -6.25
89 | O=C(CCc1ccco1)N1CCCN(Cc2cscn2)CC1 | 3.28
90 | CC(C)N1CCN(C(=O)C(C)n2cncn2)CC1 (configuration not stated) | 0.724
91 | CSc1ccc(CNC(=O)NCC(O)c2cccc(F)c2)cc1 (configuration not stated) | -6.16
92 | Cc1cnc(C(=O)NCc2ccc3c(c2)CCCN3C)cn1 | -4.92

Row | SMILES | cytotoxicity at 10 µM [%]
93 | CC(C)=CCN1CCOC(Cn2cccn2)C1 (configuration not stated) | 2.4
94 | CC(C)CN1CC(C(=O)NCc2cccnc2-n2cccn2)CC1=O (configuration not stated) | -1.04
95 | CCc1noc(CNCC2CCCN2c2cccnn2)n1 (configuration not stated) | 2.11
96 | Cc1nnc(C2Cc3ccccc3CN2Cc2c(C)noc2C)o1 (configuration not stated) | -13.7
97 | Cc1nnc(CN(C)CC2CCCN2c2cccnn2)o1 (configuration not stated) | -0.514
98 | O=C(NCCNc1ncccn1)C1CC(=O)N(CC(F)(F)F)C1 (configuration not stated) | -9.02
99 | Cc1nnc(N2C[C@H](OCc3ccncc3)[C@H]3OCCC[C@H]32)s1 | 13.6
100 | NC(=O)CN1CC(c2nc(C3CC3)no2)C1 | 5.62
101 | O=C(C[C@@H]1COC[C@H]2CN(Cc3ccncc3)C[C@@H]12)N1CCOCC1 | 6.59
102 | Cn1ccnc1NC[C@@H]1CCC[C@@H]2CN(Cc3cccnc3)C[C@@H]21 | 5.55
103 | O=C(Cc1ccccc1)N1CCCC2(COCCN(CC3CC3)C2)C1 (configuration not stated) | -1.03
104 | C[C@H]1CN(Cc2cccc(F)c2)C[C@@]12CCN(CC(=O)N(C)C)C2=O | -7.13
105 | Cn1nnc2c1CCN(C(=O)C1CCC1)C2COCCN1CCCC1 (configuration not stated) | 11
106 | CC[C@H]1N(CC2CCC2)CCC[C@]12CCC(=O)N2Cc1ccncc1 | -0.508
107 | CCOCC1CN(C(=O)CS(C)(=O)=O)Cc2cnn(C)c21 (configuration not stated) | -6.63
108 | COCC1CN(c2ccncn2)Cc2cnn(CC3CCCC3)c21 (configuration not stated) | 4.83
109 | COCC1CC2(CCN(S(=O)(=O)C3CC3)CC2)CN1c1ncccn1 (configuration not stated) | -2.01
110 | CN1CC(=O)N(c2cccc(F)c2)CC12CCN(CC1CC1)C2 (configuration not stated) | 2.26
111 | CO[C@@H]1CCN(C(=O)Cc2cccc(F)c2)[C@H]1Cc1cccnc1 | -4.89
112 | CC(=O)N1CCN(Cc2ccco2)CC2(CC(=O)N(C)C2)C1 (configuration not stated) | -3.81
